Results from ChEMBL document CHEMBL1141693, “Discovery of benzoylpiperazines as a novel class of potent and selective GlyT1 inhibitors” (Bioorg Med Chem Lett, 2008).
Converted amounts (≈) assume the structure as drawn.

Legend:
[1] = biological target: T1, Sodium- and chloride-dependent glycine transporter 2 (Homo sapiens, UniProt Q9Y345); experiment: Inhibition of [3H]glycine uptake at human glycine transporter 2 expressed in CHO cells by scintillation counter; assay type: cell-based
T1 sequence (Q9Y345 whole entry): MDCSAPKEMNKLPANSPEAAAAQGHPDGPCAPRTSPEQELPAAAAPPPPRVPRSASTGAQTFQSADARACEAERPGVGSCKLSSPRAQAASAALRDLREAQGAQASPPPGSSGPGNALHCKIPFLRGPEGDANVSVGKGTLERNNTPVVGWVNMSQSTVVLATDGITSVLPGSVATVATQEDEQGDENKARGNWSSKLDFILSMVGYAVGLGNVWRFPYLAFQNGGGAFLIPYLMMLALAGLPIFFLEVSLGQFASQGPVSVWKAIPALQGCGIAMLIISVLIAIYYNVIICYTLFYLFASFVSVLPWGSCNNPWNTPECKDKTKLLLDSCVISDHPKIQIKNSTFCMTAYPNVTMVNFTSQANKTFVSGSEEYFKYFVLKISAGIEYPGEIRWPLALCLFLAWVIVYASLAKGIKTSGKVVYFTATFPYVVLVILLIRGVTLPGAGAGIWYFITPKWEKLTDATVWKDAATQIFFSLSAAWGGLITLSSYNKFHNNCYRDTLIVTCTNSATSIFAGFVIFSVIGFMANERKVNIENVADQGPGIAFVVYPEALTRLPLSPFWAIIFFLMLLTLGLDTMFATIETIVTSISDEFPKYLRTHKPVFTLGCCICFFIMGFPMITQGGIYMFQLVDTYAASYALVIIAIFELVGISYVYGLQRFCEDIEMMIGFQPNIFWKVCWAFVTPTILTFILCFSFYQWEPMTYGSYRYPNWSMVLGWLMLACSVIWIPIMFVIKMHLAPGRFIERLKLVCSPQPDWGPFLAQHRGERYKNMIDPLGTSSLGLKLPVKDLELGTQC
Outline: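 [³H]-glycine uptake inhibition in cells transfected with human GlyT2 cDNA. EC50 is the average of at least two independent experiments.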

[2] = biological target: T2, Sodium- and chloride-dependent glycine transporter 1 (Homo sapiens, UniProt P48067); experiment: Inhibition of [3H]glycine uptake at human glycine transporter 1 expressed in CHO cells by scintillation counter; assay type: cell-based
T2 sequence (P48067 whole entry): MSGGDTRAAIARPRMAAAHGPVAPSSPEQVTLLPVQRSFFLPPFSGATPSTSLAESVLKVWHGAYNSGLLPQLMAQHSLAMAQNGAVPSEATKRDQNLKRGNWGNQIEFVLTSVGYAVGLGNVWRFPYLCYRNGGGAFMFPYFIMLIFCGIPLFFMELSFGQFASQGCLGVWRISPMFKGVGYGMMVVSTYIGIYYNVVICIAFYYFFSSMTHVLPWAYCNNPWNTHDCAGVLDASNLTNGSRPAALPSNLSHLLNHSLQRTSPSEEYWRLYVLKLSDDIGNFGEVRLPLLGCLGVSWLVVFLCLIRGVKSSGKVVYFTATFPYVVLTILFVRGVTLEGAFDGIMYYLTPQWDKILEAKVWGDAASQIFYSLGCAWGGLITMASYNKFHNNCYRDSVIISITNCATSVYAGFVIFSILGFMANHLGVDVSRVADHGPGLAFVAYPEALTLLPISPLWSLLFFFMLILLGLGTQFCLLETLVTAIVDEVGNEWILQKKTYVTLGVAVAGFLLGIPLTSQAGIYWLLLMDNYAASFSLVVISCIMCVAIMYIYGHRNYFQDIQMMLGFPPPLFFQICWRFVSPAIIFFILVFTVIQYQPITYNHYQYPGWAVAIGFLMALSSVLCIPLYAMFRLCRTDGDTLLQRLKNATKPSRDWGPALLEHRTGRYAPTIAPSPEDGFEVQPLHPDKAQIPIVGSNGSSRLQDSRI

[3] = Aqueous solubility in phosphate buffer at pH 6.5 by lyophilization solubility assay; assay type: physicochemical
Outline: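 Aqueous solubility was measured at pH 6.5 in a lyophilization solubility assay.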

Liver microsomes [4] = experiment: Metabolic stability in rat liver microsomes assessed as intrinsic clearance per […] of protein; assay type: ADME, Microsome
Outline: (§1)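 Intrinsic clearance measured in liver microsomes from rat, mouse or human, expressed per mg microsomal protein.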

Liver microsomes [5] = experiment: Metabolic stability in human liver microsomes assessed as intrinsic clearance per […] of protein; assay type: ADME, Microsome; outline: as §1
[6] = Membrane permeability by PAMPA; assay type: ADME; conditions: read-out: permeability
Outline: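 PAMPA artificial-membrane permeation, reported as the permeation constant Pe in 10^-6 cm/s.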

Homo sapiens = species on record: Homo sapiens; experiment: Selectivity ratio of IC50 for human glycine transporter 2 to IC50 for human glycine transporter 1
Outline: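 [³H]-glycine uptake inhibition in cells transfected with human GlyT1 or human GlyT2 cDNA. Each EC50 is the average of at least two independent experiments. Selectivity is the ratio of GlyT2 EC50 to GlyT1 EC50.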

Row | Compound | EC50 [1] [nM] | EC50 [2] [nM] | further results
1 | CC(=O)c1ccc(N2CCN(C(=O)c3cc([N+](=O)[O-])ccc3N3CCOCC3)CC2)c(F)c1 | 4800 | 15 | solubility [3]: 9 µg/mL (≈ 19.7 µM); clearance (Liver microsomes [4]): 106 µL/min/mg; clearance (Liver microsomes [5]): 35 µL/min/mg; Papp [6]: 4.7 ×10⁻⁶ cm/s; Ratio EC50 (Homo sapiens): 320
2 | CS(=O)(=O)c1ccc(N2CCN(C(=O)c3cc([N+](=O)[O-])ccc3N3CCOCC3)CC2)cc1 | 2100 | 110 | 
3 | O=C(c1cc([N+](=O)[O-])ccc1N1CCOCC1)N1CCN(c2ccc(C(F)(F)F)cc2)CC1 | 3300 | 100 | 
4 | O=C(c1cc([N+](=O)[O-])ccc1N1CCOCC1)N1CCN(c2ccc(C(F)(F)F)cc2F)CC1 | 29000 | 41 | 
5 | CC(=O)c1ccc(N2CCN(C(=O)c3cc(S(=O)(=O)Cc4ccccc4)ccc3N3CCOCC3)CC2)c(F)c1 | > 30000 | > 30000 | 
6 | N#Cc1ccc(N2CCN(C(=O)c3cc([N+](=O)[O-])ccc3N3CCOCC3)CC2)c(F)c1 | 4300 | 30 | 
7 | O=C(c1cc([N+](=O)[O-])ccc1N1CCOCC1)N1CCN(c2ccccc2C(F)(F)F)CC1 | > 30000 | 7100 | 
8 | CC(=O)c1ccc(N2CCN(C(=O)c3cc(C)ccc3N3CCOCC3)CC2)c(F)c1 | > 30000 | > 30000 | 
9 | CC(=O)c1ccc(N2CCN(C(=O)c3cc(N)ccc3N3CCOCC3)CC2)c(F)c1 | > 30000 | > 30000 | 
10 | O=C(c1cc([N+](=O)[O-])ccc1N1CCOCC1)N1CCN(c2ccccc2Cl)CC1 | 11200 | 1400 | 
11 | CC(=O)c1ccc(N2CCN(C(=O)c3cc([N+](=O)[O-])ccc3NCC3CCCCC3)CC2)c(F)c1 |  | > 10000 | 
12 | O=C(c1cc([N+](=O)[O-])ccc1N1CCOCC1)N1CCN(c2cccc(Cl)c2)CC1 | 3100 | 700 | 
13 | CCCS(=O)(=O)c1ccc(N2CCOCC2)c(C(=O)N2CCN(c3ccc(C(C)=O)cc3F)CC2)c1 | > 30000 | 1600 | 
14 | CC(=O)c1ccc(N2CCN(C(=O)c3cc(C(F)(F)F)ccc3N3CCOCC3)CC2)c(F)c1 | 11000 | 26000 | Ratio EC50 (Homo sapiens): 0.4
15 | Cc1cccc(N2CCN(C(=O)c3cc([N+](=O)[O-])ccc3N3CCOCC3)CC2)c1 | 4000 | 1100 | 
16 | CS(=O)(=O)c1ccc(N2CCN(C(=O)c3cc([N+](=O)[O-])ccc3N3CCOCC3)CC2)c(F)c1 | > 30000 | 40 | 
17 | N#Cc1cc(C(F)(F)F)ccc1N1CCN(C(=O)c2cc([N+](=O)[O-])ccc2N2CCOCC2)CC1 | > 30000 | 15 | 
18 | CC(=O)c1ccc(N2CCN(C(=O)c3ccccc3N3CCOCC3)CC2)c(F)c1 |  | > 30000 | 
19 | O=C(c1cc([N+](=O)[O-])ccc1N1CCOCC1)N1CCN(c2cccc(C(F)(F)F)c2)CC1 | 300 | 400 | 
20 | COc1ccccc1N1CCN(C(=O)c2cc([N+](=O)[O-])ccc2N2CCOCC2)CC1 | 13400 | > 10000 | 

Row | Compound | EC50 [1] [nM] | EC50 [2] [nM] | further results
21 | O=C(c1cc([N+](=O)[O-])ccc1N1CCOCC1)N1CCN(c2ncc(C(F)(F)F)cc2Cl)CC1 | > 30000 | 47 | 
22 | CC(=O)c1ccc(N2CCN(C(=O)c3cc([N+](=O)[O-])ccc3N(C)C)CC2)c(F)c1 | 2000 | 500 | 
23 | CC(=O)c1ccc(N2CCN(C(=O)c3cc([N+](=O)[O-])ccc3N3CCCCC3)CC2)c(F)c1 | 4000 | 1 | 
24 | O=C(c1cc([N+](=O)[O-])ccc1N1CCOCC1)N1CCN(c2ccc(C(F)(F)F)c(Cl)n2)CC1 | 24000 | 33 | 
25 | CC(=O)c1ccc(N2CCN(C(=O)c3cc([N+](=O)[O-])ccc3NC3CCCCC3)CC2)c(F)c1 | 8500 | 2 | 
26 | CC(=O)c1ccc(N2CCN(C(=O)c3cccc([N+](=O)[O-])c3)CC2)c(F)c1 | 24500 | 32000 | 
27 | COc1cccc(N2CCN(C(=O)c3cc([N+](=O)[O-])ccc3N3CCOCC3)CC2)c1 | 8300 | 530 | 
28 | CC(=O)c1ccc(N2CCN(C(=O)c3cc(S(C)(=O)=O)ccc3OC(C)C)CC2)c(F)c1 | > 30000 | 39 | 
29 | CC(=O)c1ccc(N2CCN(C(=O)c3cc(S(C)(=O)=O)ccc3SC(C)C)CC2)c(F)c1 | > 30000 | 15 | 
30 | CC(=O)c1ccc(N2CCN(C(=O)c3cc([N+](=O)[O-])ccc3N)CC2)c(F)c1 | 3300 | > 10000 | 
31 | N#Cc1ccc(N2CCN(C(=O)c3cc([N+](=O)[O-])ccc3N3CCOCC3)CC2)cc1 | 1100 | 78 | 
32 | CC(=O)c1ccc(N2CCN(C(=O)c3cc([N+](=O)[O-])ccc3NC(C)C)CC2)c(F)c1 | 10000 | 2 | 
33 | O=C(c1cc([N+](=O)[O-])ccc1N1CCOCC1)N1CCN(c2ccc(Cl)cc2)CC1 | 1170 | 310 | 
34 | CC(=O)c1ccc(N2CCN(C(=O)c3cc(Br)ccc3N3CCOCC3)CC2)c(F)c1 | 5100 | > 30000 | Ratio EC50 (Homo sapiens): < 0.2
35 | CC(=O)c1ccc(N2CCN(C(=O)c3cc(S(N)(=O)=O)ccc3N3CCOCC3)CC2)c(F)c1 | > 30000 | 120 | solubility [3]: 308 µg/mL (≈ 628 µM); clearance (Liver microsomes [5]): 31 µL/min/mg; Papp [6]: 3.3 ×10⁻⁶ cm/s; Ratio EC50 (Homo sapiens): > 250
36 | CNc1ccc([N+](=O)[O-])cc1C(=O)N1CCN(c2ccc(C(C)=O)cc2F)CC1 | 1400 | 1900 | 
37 | Cc1ccc(N2CCN(C(=O)c3cc([N+](=O)[O-])ccc3N3CCOCC3)CC2)cc1 | 7700 | 2900 | 
38 | COc1ccc(N2CCN(C(=O)c3cc([N+](=O)[O-])ccc3N3CCOCC3)CC2)cc1 | 11400 | 1300 | 
39 | O=C(c1cc([N+](=O)[O-])ccc1N1CCOCC1)N1CCN(c2ccc(C(F)(F)F)c(F)c2)CC1 | 15000 | 37 | 
40 | Cc1ccccc1N1CCN(C(=O)c2cc([N+](=O)[O-])ccc2N2CCOCC2)CC1 | 14200 | > 10000 | 
